Experimental data from PubChem BioAssay.
Results filed as inconclusive are left out.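 How the source made its calls, unless noted: active means viability increase at or above a cutoff of the median across tested compounds plus 3 SD (cut at about 8.5% in these data, passing the limit was not always enough); inconclusive means some gains above the cutoff, reason not given; inactive means the rest.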

Tests used:
[1] = S. cerevisiae growth inhibition in permissive medium (OD615), pilot counter-assay for S. cerevisiae lifespan shortening project, permissive growth control (AID 705;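 active means growth inhibition above 25% in both replicates, a cutoff set 3 SD above the mean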); details: OD615, 24 h, at 10 µM, active compounds read high
Summary of the method: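 Material: engineered DeaD yeast; compound dosing: one dose 10 µM, DMSO 0.25% final; measure: yeast growth inhibition indicated by reduced 24 h OD615; detection: OD615 turbidity read; incubation: cells pre-grown 4 h, then 24 h compound exposure, 30 °C humidified; medium: permissive synthetic complete medium with raffinose and galactose carbon sources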

[2] = S. cerevisiae growth inhibition in restrictive medium, OD615, pilot screen, restrictive growth control, yeast lifespan reduction project (AID 706;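 active means growth inhibition above a set limit, 3 SD over mean compound inhibition, in both replicates, cut at about 43% in these data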;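 further: modified DeaD lifespan yeast strain shifted to restrictive glucose medium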); details: OD615, 48 h, at 10 µM, active compounds read high
Summary of the method: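 material = engineered S. cerevisiae DeaD strain | medium = glucose-based CSMM-D restrictive medium | times = 4 h pre-incubation, 48 h exposure at 30 °C | technique = OD615 absorbance reading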

[3] = doxorubicin toxicity protection in MRP-1 cells – H69AR cells, CellTiter-Glo, duplicate, MRP-1 activator project, pilot screen (AID 807); details: H69AR viability with doxorubicin, CellTiter-Glo luminescence; at 10 µM; active compounds read high;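 further: compound pretreatment 18-22 h then 72 h combined with doxorubicin; 0% = doxorubicin alone and 100% = vehicle without doxorubicin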
[4] = viability of HCT116 without oncogenic beta-catenin – human colon tumor cells, pilot screen (AID 823;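 active means cell viability at or below a set limit in both duplicate runs, the limit being the all-compound median minus 4 SD, cut at about 23% in these data, passing the limit was not always enough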;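 further: 0% = wells killed by 20 µM Hyamine and 100% = untreated DMSO cell wells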); details: HCT116 beta-catenin knockout viability, CellTiter-Glo, 60 h; at 10 µM; active compounds read low
[5] = viability of PTEN-null HCT116 cells – cell-based, HCT116 clonal line, CellTiter-Glo, pilot screen (AID 824;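 active means viability at or below 27.92% in each of two runs, the all-compound median minus 4 SD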;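 further: 0% = 20 µM Hyamine control and 100% = vehicle cell control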); details: HCT116 PTEN-deleted viability, 60 h, at 10 µM, active compounds read low
[6] = RAM pathway blockade in budding yeast – dse1pr::URA3 reporter, 5-FOA selection, pilot screen (AID 869;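 active means inhibition over a set limit, the all-compound mean plus 3 SD, in both replicate runs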;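 further: 0% = DMSO wells with no growth and 100% = 10 µM 1-NA-PP1 with full growth; RAM network block rescues cells from 5-FOA so hits raise OD615 growth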); details: S. cerevisiae dse1pr::URA3 5-FOA growth, OD615, 2 d; at 10 µM; active compounds read high; strain carries analog-sensitive mutant Cbk1 kinase
[7] = RAM signaling pathway blockade in yeast – S. cerevisiae, Pdr1DBD-CYC8 efflux-inhibited sensitized strain, primary screen (AID 1298;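 active means RAM network inhibition above 8.4% in each of two replicates, 3 SD over the compound average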;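 further: 0% = DMSO untreated cells without growth and 100% = 10 µM 1-NA-PP1 full growth; higher means more yeast growth rescued from 5-FOA killing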); details: S. cerevisiae cbk1-as DSE1-URA3 strain, 5-FOA growth OD615, 2 d; at 50 µM; active compounds read high

CNC(=O)c1c(N)sc2c1CCCCC2
inactive: growth inhibition [1] -2.01% | growth inhibition [2] 8.19% | viability increase [3] -3.12% | viability [4] 88.8% | viability [5] 88.1% | inhibition [6] 1.19% | RAM network inhibition [7] 4.13%

CCCCN(C)CCC(=O)Nc1ccc(OC)cc1OC
inactive: growth inhibition [1] -0.81% | growth inhibition [2] -1.21% | viability increase [3] -3.73% | viability [4] 88.5% | viability [5] 86.4% | inhibition [6] 2.29% | RAM network inhibition [7] -1.48%

COc1ccccc1C1C(C(N)=O)=C(C)Nc2nc(-c3ccccc3Cl)nn21 (configuration not stated)
inactive: growth inhibition [1] -4.68% | growth inhibition [2] -4.21% | viability increase [3] -2.13% | viability [4] 92.9% | viability [5] 95.8% | inhibition [6] 0.48% | RAM network inhibition [7] -2.19%

CC1CCCCC1NS(=O)(=O)c1ccc(S(=O)(=O)N2CCN(CCC#N)CC2)cc1 (configuration not stated)
inactive: growth inhibition [1] -0.665% | growth inhibition [2] -2.72% | viability increase [3] -2.84% | viability [4] 86.2% | viability [5] 87.8% | inhibition [6] 0.54% | RAM network inhibition [7] 3.44%

CC1CC=C2C(C#N)=C(N)C(C#N)(C#N)C(c3cccs3)C2C1 (configuration not stated)
inactive: growth inhibition [1] -11% | growth inhibition [2] -6.39% | viability increase [3] -4.25% | viability [4] 85.5% | viability [5] 85.7% | inhibition [6] 2.66% | RAM network inhibition [7] 3.84%

COc1ccc(N(CC(=O)N2CCCCC2)S(=O)(=O)c2c(C)nn(C)c2C)cc1
inactive: growth inhibition [1] -5.81% | growth inhibition [2] 5.36% | viability increase [3] -2.35% | viability [4] 105% | viability [5] 96.7% | inhibition [6] 1.69% | RAM network inhibition [7] 2.99%

O=C1CC(c2ccco2)Sc2nc3ccccc3n21 (configuration not stated)
inactive: growth inhibition [1] -10.5% | growth inhibition [2] 13.4% | viability increase [3] -3.98% | viability [4] 67.2% | viability [5] 80.3% | inhibition [6] 0.365% | RAM network inhibition [7] 1.62%

CCOC(=O)NCc1ccc(CNC(=O)OCC)cc1
inactive: growth inhibition [1] -9.67% | growth inhibition [2] 4.35% | viability increase [3] -1.96% | viability [4] 97.1% | viability [5] 90% | inhibition [6] 0.81% | RAM network inhibition [7] 0.57%

Cc1cc(C)n(-c2nc(C)nc(NCc3ccccc3)n2)n1
inactive: growth inhibition [1] -17.5% | growth inhibition [2] -11.6% | viability increase [3] -2.88% | viability [4] 88.4% | viability [5] 82.7% | inhibition [6] 0.215% | RAM network inhibition [7] 0.98%

O=C(NCc1ccc(Cl)cc1)c1cccnc1
inactive: growth inhibition [1] -1.45% | growth inhibition [2] 9.27% | viability increase [3] -0.63% | viability [4] 92.8% | viability [5] 93.6% | inhibition [6] 1.8% | RAM network inhibition [7] 0.15%

O=C(Nc1c(F)c(F)c(F)c(F)c1F)C1CCCCC1
inactive: growth inhibition [1] -1.42% | growth inhibition [2] -6.55% | viability increase [3] -1.05% | viability [4] 80% | viability [5] 89.2% | inhibition [6] 0.88% | RAM network inhibition [7] 7.02%

CN(C)S(=O)(=O)c1ccc(-c2ccccc2)cc1
inactive: growth inhibition [1] -6.75% | growth inhibition [2] -4.33% | viability increase [3] 0.02% | viability [4] 91.9% | viability [5] 90.6% | inhibition [6] 0.455% | RAM network inhibition [7] 8.77%

CC1=C(C(=O)OC(C)C)C(c2cccnc2)n2ncnc2N1 (configuration not stated)
inactive: growth inhibition [1] -6.7% | growth inhibition [2] -11% | viability increase [3] 0.27% | viability [4] 101% | viability [5] 100% | inhibition [6] 0.07% | RAM network inhibition [7] 5.02%

COC(=O)c1ccc(C2c3c(oc4ccccc4c3=O)C(=O)N2CCCN2CCOCC2)cc1 (configuration not stated)
inactive: growth inhibition [1] -2.57% | growth inhibition [2] -3.54% | viability increase [3] -4.63% | viability [4] 87.6% | viability [5] 82.9% | inhibition [6] 0.54% | RAM network inhibition [7] 0.48%

Cn1nc(-c2ccc(Cl)cc2)c2cc(C(=O)NC3CC3)sc21
inactive: growth inhibition [1] -7.08% | growth inhibition [2] -1.2% | viability increase [3] -6.68% | viability [4] 83.6% | viability [5] 84.2% | inhibition [6] 3.62% | RAM network inhibition [7] 3.94%

Cc1ccccc1N(CC(=O)NCCSCc1ccco1)S(C)(=O)=O
inactive: growth inhibition [1] -4.43% | growth inhibition [2] -7.72% | viability increase [3] -3.94% | viability [4] 93.1% | viability [5] 95.5% | inhibition [6] -0.58% | RAM network inhibition [7] 7.43%

CC1(C)CC2CC(C)(CN2C(=O)C23CCC(C)(C(=O)O2)C3(C)C)C1 (configuration not stated)
inactive: growth inhibition [1] -6.75% | growth inhibition [2] -1.53% | viability increase [3] -1.13% | viability [4] 92.5% | viability [5] 91.1% | inhibition [6] 2.16% | RAM network inhibition [7] 4%

Cc1ccccc1-c1nc(CS(=O)CC(=O)NCc2ccccc2)c(C)o1 (configuration not stated)
inactive: growth inhibition [1] 0.295% | growth inhibition [2] 7.02% | viability increase [3] 1.37% | viability [4] 101% | viability [5] 101% | inhibition [6] 0.655% | RAM network inhibition [7] 4%

CCOC(=O)C1CCCN(c2cc(=O)n(-c3ccccc3Cl)c(=O)[nH]2)C1 (configuration not stated)
inactive: growth inhibition [1] -3.86% | growth inhibition [2] -18.9% | viability increase [3] -1.99% | viability [4] 89.7% | viability [5] 94.5% | inhibition [6] 1.53% | RAM network inhibition [7] 0.31%

CCNC(=O)COc1ccc2ccccc2c1
inactive: growth inhibition [1] -2.77% | growth inhibition [2] 3.62% | viability increase [3] 0.99% | viability [4] 97.4% | viability [5] 99.6% | inhibition [6] 1.06% | RAM network inhibition [7] 1.53%

CC(C)NS(=O)(=O)c1ccc2c(c1)oc(=O)n2C
inactive: growth inhibition [1] -2.26% | growth inhibition [2] 2.4% | viability increase [3] -0.75% | viability [4] 106% | viability [5] 98.7% | inhibition [6] -0.14% | RAM network inhibition [7] 0.91%

N#Cc1ccc(Oc2cccc(C(=O)O)c2)cc1C#N
inactive: growth inhibition [1] -13.1% | growth inhibition [2] -3.21% | viability increase [3] -0.11% | viability [4] 94.8% | viability [5] 92.7% | inhibition [6] 1.34% | RAM network inhibition [7] 2.14%

CC(=O)c1cc(F)c(N2CCN(CCC#N)CC2)cc1C
inactive: growth inhibition [1] -3.07% | growth inhibition [2] -19.6% | viability increase [3] -0.38% | viability [4] 105% | viability [5] 81.3% | inhibition [6] 0.35% | RAM network inhibition [7] 0.47%

Cc1nc2ccccc2c2oc(C(=O)NC3CC3)cc12
inactive: growth inhibition [1] -8% | growth inhibition [2] 5.36% | viability increase [3] -2.61% | viability [4] 112% | viability [5] 89.6% | inhibition [6] 0.79% | RAM network inhibition [7] -1.66%

CCOC(=O)C1=C(C)Nc2nc(C)nn2C1c1cc(OC)ccc1OC (configuration not stated)
inactive: growth inhibition [1] 3.21% | growth inhibition [2] 4.81% | viability increase [3] -1.53% | viability [4] 108% | viability [5] 100% | inhibition [6] -1.1% | RAM network inhibition [7] -0.16%

CCc1ccc2nc(NC3=NCN(CCOC)CN3)nc(C)c2c1
inactive: growth inhibition [1] -2.2% | growth inhibition [2] -4.05% | viability increase [3] -2.81% | viability [4] 63% | viability [5] 66.9% | inhibition [6] 1.18% | RAM network inhibition [7] -1.8%

O=c1nc2scc(-c3ccccc3)n2c2ccccc12
inactive: growth inhibition [1] -14.7% | growth inhibition [2] -0.83% | viability increase [3] -2.24% | viability [4] 94.1% | viability [5] 97.1% | inhibition [6] 4.32% | RAM network inhibition [7] 7.95%

O=C(Cn1c(N2CCN(c3ccccc3)CC2)nc2ccccc21)c1ccccc1
inactive: growth inhibition [1] -10.3% | growth inhibition [2] -9.96% | viability increase [3] -3.76% | viability [4] 84.3% | viability [5] 93.6% | inhibition [6] 2.6% | RAM network inhibition [7] 4.62%

O=C(NCCCN1CCCCC1)c1ccc2c(=O)n(CCc3ccccc3)c(=O)[nH]c2c1
inactive: growth inhibition [1] -7.09% | growth inhibition [2] -6.43% | viability increase [3] -3.27% | viability [4] 77.3% | viability [5] 83% | inhibition [6] 0.675% | RAM network inhibition [7] 8.53%

Cc1ccc(NC(=O)c2c(O)c3ccccc3n(C)c2=O)nc1
inactive: growth inhibition [1] -3.92% | growth inhibition [2] 9.36% | viability increase [3] -5.52% | viability [4] 75.3% | viability [5] 70.2% | inhibition [6] 0.36% | RAM network inhibition [7] -1.46%

CSC1=NCCN1C(=O)Cc1ccc(F)cc1
inactive: growth inhibition [1] -0.72% | growth inhibition [2] 0.85% | viability increase [3] 2.96% | viability [4] 105% | viability [5] 103% | inhibition [6] 0.725% | RAM network inhibition [7] 4.04%

CCOC(=O)c1ccc(N2CSC3=C(C#N)C(c4cccs4)CC(=O)N3C2)cc1 (configuration not stated)
inactive: growth inhibition [1] 6.68% | growth inhibition [2] 28.2% | viability increase [3] -1.48% | viability [4] 103% | viability [5] 85.3% | inhibition [6] 1.52% | RAM network inhibition [7] 2.37%

CCSCCOC(=O)C1=C(C)NC(=O)NC1c1ccccc1 (configuration not stated)
inactive: growth inhibition [1] -4.77% | growth inhibition [2] -1.22% | viability increase [3] 0.68% | viability [4] 105% | viability [5] 98.1% | inhibition [6] 1.47% | RAM network inhibition [7] 0.3%

COc1ccccc1CNc1ncnc2c1cnn2-c1ccccc1
inactive: growth inhibition [1] -13.5% | growth inhibition [2] -7.05% | viability increase [3] -4.76% | viability [4] 74.2% | viability [5] 79% | inhibition [6] 0.575% | RAM network inhibition [7] 0.57%

COc1cc(OC)cc(-c2nc(-c3ccc(Br)cc3)no2)c1
inactive: growth inhibition [1] -13.6% | growth inhibition [2] -13.2% | viability increase [3] 1.86% | viability [4] 94% | viability [5] 89.2% | inhibition [6] 3.5% | RAM network inhibition [7] 8.01%

C=CCSc1nc2c(c(=O)[nH]1)C(C(C)C)C(C#N)=C(N)O2 (configuration not stated)
inactive: growth inhibition [1] 0.845% | growth inhibition [2] 1.47% | viability increase [3] -2.3% | viability [4] 101% | viability [5] 101% | inhibition [6] 1.75% | RAM network inhibition [7] 1.88%
